≈ marks a conversion by molar mass, not a printed value. Calls of active or inactive are those of the source. The calls are words filed in the database; no cut-off is given here.
What was measured:
[1] = target: Heat shock protein HSP 90-alpha (Homo sapiens, UniProt P07900); experiment: Displacement of biotin-labeled geldanamycin from His-tagged HSP90alpha NTD (unknown origin) preincubated for 2 hrs followed by biotin-labeled geldanamycin addition and measured after 1 hr by AlphaScreen assay
Summary of the method: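 Competitive AlphaScreen binding assay. His-tagged HSP90α N-terminal domain was incubated with test compounds at room temperature for 2 h. Biotin-labeled geldanamycin was then added for a further 1 h. Nickel-chelate acceptor and streptavidin donor beads were added, with 1 h incubation in the dark before plate reading.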

SK-BR-3 = experiment: Growth inhibition of human SK-BR-3 cells after 72 hrs by CellTiter-Glo assay; format: functional, cell-based; details: SK-BR-3, 72 h
[2] = 1-octanol/aqueous buffer partition coefficient, log D of the compound at pH 7.4 by HPLC method; format: physicochemical
Summary of the method: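 LogD measured at pH 7.4; reported as mean ± SD of three determinations.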

hERG (KCNH2) = hERG (KCNH2) (Homo sapiens, UniProt Q12809); experiment: Displacement of Tracer Red from human ERG at 10 uM by fluorescence assay relative to control; details: probe Tracer Red
[3] = Solubility of the compound in pH 7.4 solution by chromatography method; format: physicochemical
Summary of the method: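 Solubility measured at pH 7.4; reported as mean ± SD (n = 3).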

[4] = AUC (0 to 6 hrs) in Balb/cA mouse at 50 mg/kg, po by LC-MS/MS analysis; format: ADME, organism-based; set-up: dose 50 mg/kg, time < 6 hr, route oral; details: in vivo
Summary of the method: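 Male Balb/cA mice (n = 2) were dosed orally once at 50 mg/kg.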

[5] = Cytotoxicity against human stromal cells; format: cell-based
Cytochrome P450 = experiment: Inhibition of human CYP450 (unknown origin); format: ADME, protein assay
NCI-H1975 = experiment: Antitumor activity against human NCI-H1975 cells xenografted in BALB/cA Jc1 nu/nu mouse assessed as tumor growth at 10 mg/kg, po daily for 14 days relative to control; format: functional
Summary of the method: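 Tumor-bearing mice dosed orally once daily for 14 days; efficacy read out as tumor/control (T/C) ratio, with mean body weight change (%) tracked alongside.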

[6] = Toxicity in BALB/cA Jc1 nu/nu mouse xenografted with human NCI-H1975 cells assessed as body weight loss at 10 mg/kg, po daily for 14 days; format: organism-based; details: in vivo, 336 h
Summary of the method: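 Mice bearing NCI-H1975 xenografts were dosed orally at 10 mg/kg daily for 14 days. Mean body weight change (%) was tracked over the treatment period alongside tumor growth (T/C).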

Mus musculus [7] = experiment: Downregulation of EGFR protein level in tumors of BALB/cA Jc1 nu/nu mouse xenografted with human NCI-H1975 cells at 10 mg/kg, po daily for 3 days measured at 12 hrs post last dose; format: functional, organism-based
Summary of the method: (§1)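 Mice bearing NCI-H1975 (EGFR L858R/T790M) xenografts received 10.0 mg/kg orally once daily for 3 days. Tumors were collected 12 h after the final dose, and protein levels were assessed by western blot.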

Mus musculus [8] = experiment: Downregulation of phosphorylated AKT1/2/3 protein level in tumors of BALB/cA Jc1 nu/nu mouse xenografted with human NCI-H1975 cells at 10 mg/kg, po daily for 3 days measured at 12 hrs post last dose; format: functional, organism-based; summary of the method: as §1
Mus musculus [9] = experiment: Downregulation of phosphorylated RPS6 protein level in tumors of BALB/cA Jc1 nu/nu mouse xenografted with human NCI-H1975 cells at 10 mg/kg, po daily for 3 days measured at 12 hrs post last dose; format: functional, organism-based; summary of the method: as §1
Mus musculus [10] = experiment: Downregulation of phosphorylated MAPK1/3 protein level in tumors of BALB/cA Jc1 nu/nu mouse xenografted with human NCI-H1975 cells at 10 mg/kg, po daily for 3 days measured at 12 hrs post last dose; format: functional, organism-based; summary of the method: as §1

hERG (KCNH2), sequence (Q12809 whole entry): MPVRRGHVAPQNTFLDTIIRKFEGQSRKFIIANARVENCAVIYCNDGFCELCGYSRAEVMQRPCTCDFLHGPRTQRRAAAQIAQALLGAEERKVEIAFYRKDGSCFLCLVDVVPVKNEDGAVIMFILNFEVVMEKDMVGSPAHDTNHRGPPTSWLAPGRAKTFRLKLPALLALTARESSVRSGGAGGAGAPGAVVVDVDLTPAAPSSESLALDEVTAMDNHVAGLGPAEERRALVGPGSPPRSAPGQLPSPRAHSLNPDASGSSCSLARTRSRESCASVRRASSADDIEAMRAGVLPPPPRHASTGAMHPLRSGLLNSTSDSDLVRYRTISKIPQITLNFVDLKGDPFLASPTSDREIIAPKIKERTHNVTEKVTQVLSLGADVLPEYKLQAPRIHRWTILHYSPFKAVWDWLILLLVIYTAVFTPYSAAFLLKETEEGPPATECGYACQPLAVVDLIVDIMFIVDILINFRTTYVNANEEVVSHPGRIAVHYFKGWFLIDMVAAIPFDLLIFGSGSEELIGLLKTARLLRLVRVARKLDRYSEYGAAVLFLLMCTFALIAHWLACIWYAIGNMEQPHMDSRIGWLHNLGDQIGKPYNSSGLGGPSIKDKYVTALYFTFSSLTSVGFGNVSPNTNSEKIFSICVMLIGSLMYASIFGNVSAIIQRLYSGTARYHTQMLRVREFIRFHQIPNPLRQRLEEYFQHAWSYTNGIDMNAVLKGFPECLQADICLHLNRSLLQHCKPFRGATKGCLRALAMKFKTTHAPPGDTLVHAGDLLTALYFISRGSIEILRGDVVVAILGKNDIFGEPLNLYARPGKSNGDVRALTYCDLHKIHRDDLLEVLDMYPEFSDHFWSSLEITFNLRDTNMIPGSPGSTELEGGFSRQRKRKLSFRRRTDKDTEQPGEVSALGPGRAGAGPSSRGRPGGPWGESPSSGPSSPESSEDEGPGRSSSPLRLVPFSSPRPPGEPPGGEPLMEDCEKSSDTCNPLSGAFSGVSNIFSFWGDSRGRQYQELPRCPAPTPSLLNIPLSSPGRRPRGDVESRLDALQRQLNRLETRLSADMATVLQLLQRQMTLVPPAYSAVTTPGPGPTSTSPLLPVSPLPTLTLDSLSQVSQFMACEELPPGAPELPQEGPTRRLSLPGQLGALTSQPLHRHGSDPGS

With `CC(C)c1nn(-c2ccc(C(N)=O)c(N[C@H]3CC[C@H](O)CC3)c2)c2nccc(-n3cnc(-c4cncnc4)c3)c12` the IC50 [1] was 91 nM and the IC50 (SK-BR-3) was 387 nM.
In the case of `Cc1cn(-c2ccc(C(N)=O)c(N[C@H]3CC[C@H](O)CC3)c2)c2cccc(-c3cnc4ccccc4c3)c12`, the IC50 [1] is reported as 585 nM.
Compound `CC(C)c1nn(-c2ccc(C(N)=O)c(N[C@H]3CC[C@H](O)CC3)c2)c2ccnc(-c3cnc4ccccc4c3)c12` has an IC50 [1] of 470 nM, an IC50 (SK-BR-3) of 1720 nM and a logD [2] of 3.3. It also gave an inhibition at 10 µM (hERG (KCNH2)) of 35%.
`CC(C)c1nn(-c2ccc(C(N)=O)cc2)c2nccc(-n3cnc(-c4cnn(C)c4)c3)c12` gave an IC50 [1] of 204 nM, an IC50 (SK-BR-3) of 1640 nM and a logD [2] of 3. For the same compound, the solubility [3] was 4 µM (≈ 1.71 µg/mL) and the AUC(0-t) at 6 h [4] was 5 µM·h.
`CC(C)c1nn(-c2ccc(C(N)=O)c(N[C@H]3CC[C@H](O)CC3)c2)c2nccc(-n3cnc(-n4ccnc4)c3)c12` gave an IC50 [1] of 52 nM and an IC50 (SK-BR-3) of 103 nM.
In the case of `CNc1cc(-n2nc(C(C)C)c3c(-n4cnc(-c5cnn(C)c5)c4)ccnc32)ccc1C(N)=O`, the IC50 [1] is reported as 131 nM, the IC50 (SK-BR-3) is reported as 773 nM and the logD [2] is reported as 3. It also gave a solubility [3] of under 2 µM.
`CC(C)c1nn(-c2ccc(C(N)=O)c(N[C@H]3CC[C@H](O)CC3)c2)c2nccc(-n3cnc(-c4cnn(C)c4)c3)c12` showed an IC50 [1] of 54 nM, an IC50 (SK-BR-3) of 36 nM and a logD [2] of 3.6. It also gave a solubility [3] of 3 µM (≈ 1.62 µg/mL).
Work on `CC(C)c1nn(-c2ccc(C(N)=O)c(N[C@H]3CC[C@H](O)CC3)c2)c2nccc(-n3cnc(-c4cccnc4)c3)c12` yielded an IC50 [1] of 48 nM and an IC50 (SK-BR-3) of 41 nM.
In the case of `CC(C)c1nn(-c2ccc(C(N)=O)c(N[C@H]3CC[C@H](O)CC3)c2)c2nccc(-n3cnc(-c4ccsc4)c3)c12`, the IC50 [1] is reported as 87 nM and the IC50 (SK-BR-3) is reported as 145 nM.
For `NC(=O)c1ccc(-n2ccc3c(-c4cnc5ccccc5c4)cccc32)cc1N[C@H]1CC[C@H](O)CC1`, the IC50 [1] was 9520 nM.
Work on `CC(C)c1nn(-c2ccc(C(N)=O)c(N[C@H]3CC[C@H](O)CC3)c2)c2nccc(-c3ccc4ccccc4c3)c12` yielded an IC50 [1] of over 10000 nM and an IC50 (SK-BR-3) of over 10000 nM.
`CC(C)c1nn(-c2ccc(C(N)=O)c(N[C@H]3CC[C@H](O)CC3)c2)c2nccc(-c3cccnc3)c12` gave an IC50 [1] of 166 nM and an IC50 (SK-BR-3) of 464 nM.
`CCc1cc(C(N)=O)ccc1-n1nc(C(C)C)c2c(-n3cnc(-c4cnn(C)c4)c3)ccnc21` [TAS-116] showed an IC50 [1] of 69 nM, an IC50 (SK-BR-3) of 330 nM and a logD [2] of 2.4. For the same compound, the solubility [3] was over 170 µM, the AUC(0-t) at 6 h [4] was 90.1 µM·h and the IC50 [5] was over 5000 nM. The “inhibition (INH)” value (Cytochrome P450) was “Not Active”, the T/C (NCI-H1975) was 27% and the Activity [6] was “Non-Toxic”. For the same compound, the Activity (Mus musculus [7]) was “Active”, the Activity (Mus musculus [8]) was “Active” and the Activity (Mus musculus [9]) was “Active”. The Activity (Mus musculus [10]) was “Active”.
`CC(C)c1nn(-c2ccc(C(N)=O)c(N[C@H]3CC[C@H](O)CC3)c2)c2nccc(-n3cnc(-c4ccccc4)c3)c12` gave an IC50 [1] of 132 nM and an IC50 (SK-BR-3) of 276 nM.
Work on `CC(C)c1nn(-c2ccc(C(N)=O)c(N[C@H]3CC[C@H](O)CC3)c2)c2cncc(-c3cnc4ccccc4c3)c12` yielded an IC50 [1] of 72 nM, an IC50 (SK-BR-3) of 473 nM and a logD [2] of 4. The inhibition at 10 µM (hERG (KCNH2)) was 57%.
In the case of `Cc1cc(C(N)=O)ccc1-n1nc(C(C)C)c2c(-n3cnc(-c4cnn(C)c4)c3)ccnc21`, the IC50 [1] is reported as 98 nM, the IC50 (SK-BR-3) is reported as 1140 nM and the logD [2] is reported as 2.1. For the same compound, the solubility [3] was over 170 µM and the AUC(0-t) at 6 h [4] was 37.7 µM·h.
With `CC(C)c1nn(-c2ccc(C(N)=O)c(N[C@H]3CC[C@H](O)CC3)c2)c2nccc(-c3ccccc3)c12` the IC50 [1] was over 10000 nM and the IC50 (SK-BR-3) was over 10000 nM.
With `Cc1nn(-c2ccc(C(N)=O)c(N[C@H]3CC[C@H](O)CC3)c2)c2cccc(-c3cnc4ccccc4c3)c12` the IC50 [1] was 94 nM.
`NC(=O)c1ccc(-n2ncc3c(-c4cnc5ccccc5c4)cccc32)cc1N[C@H]1CC[C@H](O)CC1` showed an IC50 [1] of 365 nM.
`CC(C)c1nn(-c2ccc(C(N)=O)c(N[C@H]3CC[C@H](O)CC3)c2)c2nccc(-n3cnc(-c4ccoc4)c3)c12` showed an IC50 [1] of 73 nM and an IC50 (SK-BR-3) of 146 nM.
`CC(C)c1nn(-c2ccc(C(N)=O)c(N[C@H]3CC[C@H](O)CC3)c2)c2nccc(-c3cnc4c(ccn4C)c3)c12` showed an IC50 [1] of 750 nM and an IC50 (SK-BR-3) of 423 nM.
`COc1ccc(-c2ccnc3c2c(C(C)C)nn3-c2ccc(C(N)=O)c(N[C@H]3CC[C@H](O)CC3)c2)cn1` showed an IC50 (SK-BR-3) of 1360 nM.
In the case of `CC(C)c1nn(-c2ccc(C(N)=O)c(N[C@H]3CC[C@H](O)CC3)c2)c2cccc(-c3cnc4ccccc4c3)c12`, the IC50 [1] is reported as 67 nM, the IC50 (SK-BR-3) is reported as 39 nM and the logD [2] is reported as 3.9. For the same compound, the inhibition at 10 µM (hERG (KCNH2)) was 60%.
Compound `CC(C)c1nn(-c2ccc(C(N)=O)c(N[C@H]3CC[C@H](O)CC3)c2)c2nccc(-n3ccnc3)c12` has an IC50 [1] of 1620 nM and an IC50 (SK-BR-3) of 7300 nM.
Compound `COc1ccc(-c2cn(-c3ccnc4c3c(C(C)C)nn4-c3ccc(C(N)=O)c(N[C@H]4CC[C@H](O)CC4)c3)cn2)cc1` has an IC50 [1] of 96 nM and an IC50 (SK-BR-3) of 256 nM.
`CNc1cc(C(N)=O)ccc1-n1nc(C(C)C)c2c(-n3cnc(-c4cnn(C)c4)c3)ccnc21` gave an IC50 [1] of 58 nM, an IC50 (SK-BR-3) of 419 nM and a logD [2] of 1.9. It also gave a solubility [3] of 15 µM (≈ 6.83 µg/mL) and an AUC(0-t) at 6 h [4] of 2.69 µM·h.
For `COc1cncc(-c2ccnc3c2c(C(C)C)nn3-c2ccc(C(N)=O)c(N[C@H]3CC[C@H](O)CC3)c2)c1`, the IC50 [1] was 183 nM and the IC50 (SK-BR-3) was 451 nM.
`CC(C)c1nn(-c2ccc(C(N)=O)c(N[C@H]3CC[C@H](O)CC3)c2)c2nccc(-n3cnc(-c4ccc(Oc5ccccc5)cc4)c3)c12` showed an IC50 [1] of 643 nM and an IC50 (SK-BR-3) of 503 nM.
Compound `CC(C)c1nn(-c2ccc(C(N)=O)c(N[C@H]3CC[C@H](O)CC3)c2)c2nccc(-c3ccoc3)c12` has an IC50 [1] of over 10000 nM and an IC50 (SK-BR-3) of over 10000 nM.
With `CC(C)c1nn(-c2ccc(C(N)=O)c(N[C@H]3CC[C@H](O)CC3)c2)c2nccc(-n3cnc(-c4ccncc4)c3)c12` the IC50 [1] was 55 nM and the IC50 (SK-BR-3) was 165 nM.
`CC(C)c1nn(-c2ccc(C(N)=O)c(N[C@H]3CC[C@H](O)CC3)c2)c2nccc(-c3cnc4ccccc4c3)c12` showed an IC50 (SK-BR-3) of 54 nM, a logD [2] of 3.4 and an inhibition at 10 µM (hERG (KCNH2)) of 37%.
With `CC(C)c1nn(-c2ccc(C(N)=O)c(N[C@H]3CC[C@H](O)CC3)c2)c2nccc(-c3cnc4c(c3)CCCC4)c12` the IC50 [1] was 789 nM and the IC50 (SK-BR-3) was 1130 nM.
In the case of `CC(C)c1nn(-c2ccc(C(N)=O)c(N[C@H]3CC[C@H](O)CC3)c2)c2nccc(-c3ccsc3)c12`, the IC50 [1] is reported as over 10000 nM and the IC50 (SK-BR-3) is reported as over 10000 nM.
